These results are taken from ChEMBL document CHEMBL3259615, “Combination of triple bond and adamantane ring on the vitamin D side chain produced partial agonists for vitamin D receptor” (J Med Chem, 2014).

Active and inactive are the calls of the source. The calls are words filed in the database; no cut-off is given here.

The first test deals with T1, Vitamin D3 receptor (Homo sapiens, UniProt P11473).
T1 sequence (P11473 whole entry): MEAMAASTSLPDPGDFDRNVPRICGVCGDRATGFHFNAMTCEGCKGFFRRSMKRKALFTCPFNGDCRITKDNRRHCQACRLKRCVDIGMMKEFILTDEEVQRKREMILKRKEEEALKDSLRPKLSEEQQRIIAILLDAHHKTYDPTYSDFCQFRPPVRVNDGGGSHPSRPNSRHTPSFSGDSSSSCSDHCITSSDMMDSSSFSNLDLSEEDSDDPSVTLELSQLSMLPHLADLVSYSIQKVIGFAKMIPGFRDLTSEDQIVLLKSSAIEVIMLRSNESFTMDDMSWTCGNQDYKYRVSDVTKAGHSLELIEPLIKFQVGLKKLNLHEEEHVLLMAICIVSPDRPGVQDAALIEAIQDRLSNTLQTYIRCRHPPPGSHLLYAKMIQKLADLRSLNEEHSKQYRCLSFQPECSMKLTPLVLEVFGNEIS
As to the kind of experiment: Activation of human VDR expressed in HEK293 cells cotransfected CMX-GAL4-RXRalpha and 4-tk-LUC assessed as heterodimerization with RXRalpha by mammalian two-hybrid assay. The format is cell-based.
Settings: not given
The method in brief: (§1)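 HEK293 cells in DMEM with 5% FBS, per well: 50 ng TK-MH100(UAS)×4-LUC reporter, 10 ng pCMX-β-galactosidase, 15 ng pCMX-VP16-VDR, and 15 ng of a GAL4 fusion. The fusion was RXRα for heterodimerisation, SRC-1 for coactivator binding, N-CoR, or SMRT (NCoR2). Cells were treated across a concentration range. Luciferase was normalised to β-galactosidase.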
With `C=C1[C@H](O)CC(=C/C=C2\CCC[C@]3(C)[C@@H]([C@H](C)CC#C[C@H](O)C45CC6CC(CC(C6)C4)C5)CC[C@@H]23)C[C@H]1O`, the 50% effective concentration (EC50) was 4.4 nM.

In the next test the target is T1, Vitamin D3 receptor. Kind of test: Displacement of [3H]-1,25(OH)2D3 from GST-fused human VDR-LBD expressed in Escherichia coli BL21.
Settings: not given
The procedure, abridged:
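hVDR-LBD (aa 140–427) as a GST fusion from E. coli BL21 sonicated lysate, 1 μg in pH 7.5 Tris/KCl/DTT/CHAPS buffer with BSA. Ligand in EtOH was preincubated 30 min at RT. [26,27-methyl-³H]-1,25(OH)₂D₃ was then added for 20 h at 4 °C. Free ligand was removed with dextran-coated charcoal and centrifugation, and bound radioactivity counted. IC50 from at least two triplicate runs.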
Take `C=C1[C@H](O)CC(=C/C=C2\CCC[C@]3(C)[C@@H]([C@H](C)CC#C[C@H](O)C45CC6CC(CC(C6)C4)C5)CC[C@@H]23)C[C@H]1O`: the IC50 was found to be 12 nM.

The next test has as its system HaCaT. As to the kind of experiment: Induction of cathelicidine antimicrobial peptide mRNA expression in human HaCaT cells at 100 nM after 24 hrs by real-time PCR relative to 1-alpha,25-dihydroxyvitamin D3. Format: functional.
Settings: not given
The procedure, abridged:
(§2)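 Cells seeded at 1 × 10⁴ per well and treated 24 h later with ethanol vehicle or 100 nM ligand for 24 h. Total RNA taken by a chloroform method, reverse-transcribed, and target mRNA quantified by SYBR Green real-time PCR, normalized to ACTIN mRNA. Culture media: HEK293 in DMEM 5% FBS; SW480 and HaCaT in DMEM 10% FBS; MG63 in MEM 10% FBS; THP-1 and U937 in RPMI1640 10% FBS; all at 37 °C, 5% CO₂.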
Turning to `C=C1[C@H](O)CC(=C/C=C2\CCC[C@]3(C)[C@@H]([C@H](C)CC#C[C@H](O)C45CC6CC(CC(C6)C4)C5)CC[C@@H]23)C[C@H]1O`, the Activity turned out to be 15%.

For the next test, the target named is T1, Vitamin D3 receptor. Kind of test: Activation of human VDR expressed in HEK293 cells cotransfected CMX-GAL4-NCoR2 and 4-tk-LUC assessed as inhibition of NCoR2 binding to VDR by mammalian two-hybrid assay. The format is cell-based.
Settings: not given
The procedure, abridged:
as §1
For `C=C1[C@H](O)CC(=C/C=C2\CCC[C@]3(C)[C@@H]([C@H](C)CC#C[C@H](O)C45CC6CC(CC(C6)C4)C5)CC[C@@H]23)C[C@H]1O`, the EC50 is 4.1 nM.

A further test has as its system THP-1. Kind of test: Induction of cathelicidine antimicrobial peptide mRNA expression in human THP1 cells at 100 nM after 24 hrs by real-time PCR relative to 1-alpha,25-dihydroxyvitamin D3. Format: functional.
Settings: not given
The method in brief: as §2
On to `C=C1[C@H](O)CC(=C/C=C2\CCC[C@]3(C)[C@@H]([C@H](C)CC#C[C@H](O)C45CC6CC(CC(C6)C4)C5)CC[C@@H]23)C[C@H]1O`, for which the Activity stood at 20%.

In the next test the test system is U-937. As to the kind of experiment: Induction of cathelicidine antimicrobial peptide mRNA expression in human U937 cells at 100 nM after 24 hrs by real-time PCR relative to 1-alpha,25-dihydroxyvitamin D3.
Settings: not given
The format is functional. The method in brief:
as §2
`C=C1[C@H](O)CC(=C/C=C2\CCC[C@]3(C)[C@@H]([C@H](C)CC#C[C@H](O)C45CC6CC(CC(C6)C4)C5)CC[C@@H]23)C[C@H]1O` came in with an Activity of 30%.

The next test concerns the target T1, Vitamin D3 receptor. Kind of test: Activation of human VDR expressed in HEK293 cells cotransfected CMX-GAL4-SRC1 and 4-tk-LUC assessed as SRC1 interaction with AF2 surface of VDR by mammalian two-hybrid assay. The format is cell-based.
Settings: not given
The procedure, abridged: as §1
As for `C=C1[C@H](O)CC(=C/C=C2\CCC[C@]3(C)[C@@H]([C@H](C)CC#C[C@H](O)C45CC6CC(CC(C6)C4)C5)CC[C@@H]23)C[C@H]1O`, the EC50 is 15 nM.

In the next test the test system is SW480. As to the kind of experiment: Induction of TRPV6 mRNA expression in human SW480 cells at 100 nM after 24 hrs by real-time PCR relative to 1-alpha,25-dihydroxyvitamin D3. The format is functional.
Settings: not given
The procedure, abridged: as §2
`C=C1[C@H](O)CC(=C/C=C2\CCC[C@]3(C)[C@@H]([C@H](C)CC#C[C@H](O)C45CC6CC(CC(C6)C4)C5)CC[C@@H]23)C[C@H]1O` returned an Activity of 30%.

The target of a further test is T2, Vitamin D3 receptor (Homo sapiens) (UniProt P11473).
T2 sequence (whole entry): T1 sequence (P11473 whole entry)
To be noted: HEK293, 10 to 1000 nM.
For `C=C1[C@H](O)CC(=C/C=C2\CCC[C@]3(C)[C@@H]([C@H](C)CC#C[C@H](O)C45CC6CC(CC(C6)C4)C5)CC[C@@H]23)C[C@H]1O`, the inhibition entry was “Active”.

A further test has as its target T1, Vitamin D3 receptor. Kind of test: Activation of human VDR expressed in HEK293 cells cotransfected CMX-GAL4-N-CoR and 4-tk-LUC assessed as inhibition of N-CoR binding to VDR by mammalian two-hybrid assay. The format is cell-based.
Settings: not given
The method in brief:
as §1
On to `C=C1[C@H](O)CC(=C/C=C2\CCC[C@]3(C)[C@@H]([C@H](C)CC#C[C@H](O)C45CC6CC(CC(C6)C4)C5)CC[C@@H]23)C[C@H]1O`, for which the EC50 turned out to be 4 nM.

The test system of a further test is U-937. As to the kind of experiment: Induction of cyp24A1 mRNA expression in human U937 cells at 100 nM after 24 hrs by real-time PCR relative to 1-alpha,25-dihydroxyvitamin D3. The format is functional.
Settings: not given
The method in brief:
as §2
As to `C=C1[C@H](O)CC(=C/C=C2\CCC[C@]3(C)[C@@H]([C@H](C)CC#C[C@H](O)C45CC6CC(CC(C6)C4)C5)CC[C@@H]23)C[C@H]1O`, the Activity worked out at 1%.

Another test relates to HEK293. Kind of test: Induction of cyp24A1 mRNA expression in HEK293 cells at 100 nM after 24 hrs by real-time PCR relative to 1-alpha,25-dihydroxyvitamin D3. Format: functional, Homo sapiens.
Settings: not given
The method in brief: as §2
Compound `C=C1[C@H](O)CC(=C/C=C2\CCC[C@]3(C)[C@@H]([C@H](C)CC#C[C@H](O)C45CC6CC(CC(C6)C4)C5)CC[C@@H]23)C[C@H]1O` came in with an Activity of 15%.

A further test concerns THP-1. As to the kind of experiment: Induction of cyp24A1 mRNA expression in human THP1 cells at 100 nM after 24 hrs by real-time PCR relative to 1-alpha,25-dihydroxyvitamin D3. The format is functional.
Settings: not given
The method in brief:
as §2
With `C=C1[C@H](O)CC(=C/C=C2\CCC[C@]3(C)[C@@H]([C@H](C)CC#C[C@H](O)C45CC6CC(CC(C6)C4)C5)CC[C@@H]23)C[C@H]1O`, the Activity came out at 1%.

The test system of a further test is SW480. As to the kind of experiment: Induction of cyp24A1 mRNA expression in human SW480 cells at 100 nM after 24 hrs by real-time PCR relative to 1-alpha,25-dihydroxyvitamin D3.
Settings: not given
The format is functional. The procedure, abridged:
as §2
`C=C1[C@H](O)CC(=C/C=C2\CCC[C@]3(C)[C@@H]([C@H](C)CC#C[C@H](O)C45CC6CC(CC(C6)C4)C5)CC[C@@H]23)C[C@H]1O` returned an Activity of 32%.

The next test concerns the target T1, Vitamin D3 receptor. Kind of test: Transactivation of human VDR expressed in HEK293 cells cotransfected with mouse VDRE, Tk-Sppx3-LUC reporter plasmid measured after 24 hrs by luciferase reporter assay. Format: cell-based.
Settings: not given
The method in brief: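 HEK293 cells in DMEM with 5% FBS, calcium phosphate-transfected per well with 50 ng TK-Spp×3-LUC (mouse osteopontin VDRE), 10 ng pCMX-β-galactosidase, 15 ng pCMX-VDR and 15 ng pCMX-RXRα. Compounds were tested across a concentration range and cells harvested after 16–24 h. Luciferase was normalised to β-galactosidase. EC50 and efficacy relative to 1,25(OH)₂D₃.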
On to `C=C1[C@H](O)CC(=C/C=C2\CCC[C@]3(C)[C@@H]([C@H](C)CC#C[C@H](O)C45CC6CC(CC(C6)C4)C5)CC[C@@H]23)C[C@H]1O`, for which the EC50 stood at 6.6 nM.

Another test relates to HaCaT. As to the kind of experiment: Induction of cyp24A1 mRNA expression in human HaCaT cells at 100 nM after 24 hrs by real-time PCR relative to 1-alpha,25-dihydroxyvitamin D3. Format: functional.
Settings: not given
The procedure, abridged: as §2
In the case of `C=C1[C@H](O)CC(=C/C=C2\CCC[C@]3(C)[C@@H]([C@H](C)CC#C[C@H](O)C45CC6CC(CC(C6)C4)C5)CC[C@@H]23)C[C@H]1O`, the Activity was determined as 22%.

The next test concerns MG-63. As to the kind of experiment: Induction of cyp24A1 mRNA expression in human MG63 cells at 100 nM after 24 hrs by real-time PCR relative to 1-alpha,25-dihydroxyvitamin D3. Format: functional.
Settings: not given
The method in brief: as §2
For the compound `C=C1[C@H](O)CC(=C/C=C2\CCC[C@]3(C)[C@@H]([C@H](C)CC#C[C@H](O)C45CC6CC(CC(C6)C4)C5)CC[C@@H]23)C[C@H]1O`, the Activity was 5%.
